According to ChEMBL document CHEMBL3421613, “Inubosins A, B, and C are acridine alkaloids isolated from a culture of Streptomyces sp. IFM 11440 with Ngn2 promoter activity” (J Nat Prod, 2015):
Calls of active or inactive are those of the source. No cut-off for these calls is given here.

Key:
C3H 10T1/2 [1] = assay: Activation of 1650 bp mouse Ngn2 promoter activity expressed in mouse C3H10T1/2 cells at 100 uM incubated for 24 hrs by luciferase reporter gene assay relative to untreated control; type: cell-based
In short: (§1)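 C3H10T1/2 mesenchymal progenitor cells stably transfected with a luciferase reporter carrying the mouse Ngn2 promoter region (1650 bp). Cells were exposed for 24 h in 0.1% DMSO, with DMSO as negative control and baicalin (100 μM) as positive control. Luciferase output was read, n = 3, SD. Cytotoxicity to the same cells was measured in parallel by fluorimetric microculture assay (esterase hydrolysis of fluorescein diacetate).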

C3H 10T1/2 [2] = assay: Activation of 1650 bp mouse Ngn2 promoter activity expressed in mouse C3H10T1/2 cells at 2.5 to 20 uM incubated for 24 hrs by luciferase reporter gene assay; type: cell-based; in short: as §1
Mus musculus [3] = organism: Mus musculus; assay: Induction of cell differentiation of mouse C17.2 cells assessed as appearance of differentiated cell bodies; type: functional
Mus musculus [4] = organism: Mus musculus; assay: Induction of Ngn2 mRNA expression in mouse C17.2 cells at 20 uM incubated for 4 days by real-time RT-PCR method; type: functional, cell-based
In short: (§2)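 Mouse C17.2 neural stem cells were treated at 20 μM for 4 days, with baicalin (20 μM) as positive control. Total RNA was isolated and Ngn2, Ngn1, NeuroD2 and NT3 transcripts were quantified by real-time RT-PCR. mRNA levels were normalized to GAPDH; SD shown.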

Mus musculus [5] = organism: Mus musculus; assay: Induction of Ngn1 mRNA expression in mouse C17.2 cells at 20 uM incubated for 4 days by real-time RT-PCR method; type: functional, cell-based; in short: as §2
Mus musculus [6] = organism: Mus musculus; assay: Induction of NeuroD2 mRNA expression in mouse C17.2 cells at 20 uM incubated for 4 days by real-time RT-PCR method; type: functional, cell-based; in short: as §2
Mus musculus [7] = organism: Mus musculus; assay: Induction of NT3 mRNA expression in mouse C17.2 cells at 20 uM incubated for 4 days by real-time RT-PCR method; type: functional, cell-based; in short: as §2
C3H 10T1/2 [8] = assay: Activation of 1650 bp mouse Ngn2 promoter activity expressed in mouse C3H10T1/2 cells at 20 uM incubated for 24 hrs by luciferase reporter gene assay relative to untreated control; type: cell-based; in short: as §1
C3H 10T1/2 [9] = assay: Activation of 1650 bp mouse Ngn2 promoter activity expressed in mouse C3H10T1/2 cells at 20 uM incubated for 24 hrs by luciferase reporter gene assay relative to baicalin; type: cell-based; in short: as §1

| Structure (SMILES) | fold change (FC) (C3H 10T1/2 [1]) | Activity (C3H 10T1/2 [2]) | Activity (Mus musculus [3]) | Activity (Mus musculus [4]) | Activity (Mus musculus [5]) | Activity (Mus musculus [6]) | Activity (Mus musculus [7]) | fold change (FC) (C3H 10T1/2 [8]) | fold change (FC) (C3H 10T1/2 [9]) |
| --- | --- | --- | --- | --- | --- | --- | --- | --- | --- |
| O=C(O)[C@H]1O[C@@H](Oc2cc3oc(-c4ccccc4)cc(=O)c3c(O)c2O)[C@H](O)[C@@H](O)[C@@H]1O | 1.5 |  |  |  |  |  |  |  |  |
| OCc1ccc2nc3c(O)cccc3cc2c1 |  | inactive | Active | Active | Active | Active | Active |  |  |
| OCc1cc(O)c2nc3c(O)cccc3cc2c1 |  | inactive |  |  |  |  |  |  |  |
| OCc1cc(O)c2nc3ccccc3cc2c1 |  | Dose-dependent effect | Active | Active | Active | Active | Active | 2.8 | 1.9 |
